# Data taken from ChEMBL document CHEMBL1148460, “Interaction of cycloSal-pronucleotides with cholinesterases from different origins. A structure-activity relationship” (J Med Chem, 2004).
# Tests used:
# Acetylcholinesterase = Acetylcholinesterase (Electrophorus electricus, UniProt O42275); assay: Inhibitory activity towards Electrophorus electricus acetylcholinesterase
# Cholinesterase = Cholinesterase (Homo sapiens, UniProt P06276); assay: Inhibitory activity towards human butyrylcholinesterase
# Method in brief: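 Modified Rappaport assay following acetylcholine chloride hydrolysis to acetic acid, with m-nitrophenol indicator in phosphate buffer at pH 7.8 and NaCl. The compound is added in DMSO, and the reaction is started with serum (human, mouse or calf). A420 is read at 25 °C at 0 and 5 min. Final inhibitor is 0.1, 0.5, 1, 5, 10, 30 and 50 µM. IC50 is interpolated from ΔE plots in the pseudolinear region.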
# Vero = assay: Anti-HSV-1 activity tested in Vero cells; format: functional, cell-based; conditions: Chlorocebus sabaeus
# Human gammaherpesvirus 4 = assay: Anti-EBV activity blocking EBV-DNA synthesis; format: functional, organism-based
# CCRF-CEM [1] = assay: Anti-HIV-2 activity tested in human lymphocytic CEM cells; format: functional, cell-based
# CCRF-CEM [2] = assay: Anti-HIV-1 activity tested in human lymphocytic CEM cells; format: functional, cell-based
# [3] = Half-life was determined; format: ADME; conditions: human
# L1210 = assay: Antitumor activity tested in L1210 cells; format: functional, cell-based; conditions: Mus musculus
# Chain of Cholinesterase (P06276 whole entry): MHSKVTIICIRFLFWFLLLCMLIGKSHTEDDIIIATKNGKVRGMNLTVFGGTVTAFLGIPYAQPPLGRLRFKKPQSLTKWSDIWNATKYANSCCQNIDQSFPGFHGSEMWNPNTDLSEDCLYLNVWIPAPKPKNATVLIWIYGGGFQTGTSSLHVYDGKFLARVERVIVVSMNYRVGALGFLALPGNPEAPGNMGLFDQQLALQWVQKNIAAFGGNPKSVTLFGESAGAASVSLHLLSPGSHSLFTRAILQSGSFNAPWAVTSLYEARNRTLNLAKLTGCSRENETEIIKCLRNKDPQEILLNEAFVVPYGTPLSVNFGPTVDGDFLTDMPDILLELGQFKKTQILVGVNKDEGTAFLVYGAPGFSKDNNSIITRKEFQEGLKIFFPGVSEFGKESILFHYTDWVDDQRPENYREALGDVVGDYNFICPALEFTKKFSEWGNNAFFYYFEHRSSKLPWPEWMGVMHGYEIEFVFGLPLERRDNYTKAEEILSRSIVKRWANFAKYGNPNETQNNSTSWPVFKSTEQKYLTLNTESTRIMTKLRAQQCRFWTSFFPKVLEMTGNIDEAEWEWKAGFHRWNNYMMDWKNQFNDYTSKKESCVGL
# Chain of Acetylcholinesterase (O42275 whole entry): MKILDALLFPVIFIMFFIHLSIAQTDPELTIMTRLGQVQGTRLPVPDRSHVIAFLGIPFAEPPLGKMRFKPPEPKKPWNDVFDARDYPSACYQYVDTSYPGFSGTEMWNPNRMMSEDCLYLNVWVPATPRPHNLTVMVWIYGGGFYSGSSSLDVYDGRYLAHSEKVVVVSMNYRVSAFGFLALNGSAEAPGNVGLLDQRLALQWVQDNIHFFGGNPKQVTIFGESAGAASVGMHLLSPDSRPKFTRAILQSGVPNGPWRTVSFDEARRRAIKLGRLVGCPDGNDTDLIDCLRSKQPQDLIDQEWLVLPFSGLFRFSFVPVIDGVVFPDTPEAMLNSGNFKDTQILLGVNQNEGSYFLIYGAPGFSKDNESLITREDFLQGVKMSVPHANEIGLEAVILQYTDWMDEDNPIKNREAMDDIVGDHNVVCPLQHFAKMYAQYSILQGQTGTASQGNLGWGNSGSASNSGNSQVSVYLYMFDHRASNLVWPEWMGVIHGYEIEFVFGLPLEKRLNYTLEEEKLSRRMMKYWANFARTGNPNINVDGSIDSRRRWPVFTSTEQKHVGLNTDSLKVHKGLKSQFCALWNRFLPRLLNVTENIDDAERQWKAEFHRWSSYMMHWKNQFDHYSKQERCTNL
Compound,IC50 (Acetylcholinesterase),IC50 (Cholinesterase),EC50 (Vero),EC50 (Human gammaherpesvirus 4),EC50 (CCRF-CEM [1]),EC50 (CCRF-CEM [2]),half-life [3],EC50 (L1210)
Cc1cccc2c1OP(=O)(OC[C@H](CO)OCn1cnc3c(O)nc(N)nc31)OC2 (stereo not given in full),> 50 µM,> 50 µM,3.3 µM,–,–,–,–,–
Cc1cccc2c1OP(=O)(OC[C@H]1O[C@@H](N3CC(/C=C/Br)C(=O)NC3=O)C[C@@H]1O)OC2 (stereo not given in full),> 50 µM,> 50 µM,–,4.1 µM,–,–,–,–
Cc1cccc2c1OP(=O)(OCC(CO)CCn1cnc3c(O)nc(N)nc31)OC2 (stereo not given),> 50 µM,> 50 µM,17.7 µM,–,–,–,–,–
Cc1cn(C2C=CC(COP3(=O)OCc4cccc(CCC(=O)OC(C)(C)C)c4O3)O2)c(=O)[nH]c1=O (stereo not given),> 50 µM,3.4 µM,–,–,0.33 µM,–,–,–
Cc1cccc2c1O[P@@](=O)(OC[C@@H](CO)OCn1cnc3c(O)nc(N)nc31)OC2,> 50 µM,> 50 µM,–,3.29 µM,–,–,–,–
Cc1cccc2c1OP(=O)(OCCOCn1cnc3c(O)nc(N)nc31)OC2 (stereo not given),> 50 µM,> 50 µM,0.15 µM,–,–,–,–,–
Cc1cn(C2C=CC(COP3(=O)OCc4c(F)c(C(C)(C)C)cc(C(C)(C)C)c4O3)O2)c(=O)[nH]c1=O (stereo not given),> 50 µM,48 µM,–,–,–,0.16 µM,6.2 h,–
"Cc1cccc2c1O[P@](=O)(OC[C@H]1OC(n3cc(F)c(=O)[nH]c3=O)C[C@@H]1O)OC2 (single isomer, unassigned)",> 50 µM,> 50 µM,–,–,–,–,–,0.044 µM
